Screening data: PubChem, Broad Institute
Sampled rows, rich in hits. Any-hit rate of the full collection: about 0.99%.
Rce1 inh: yeast Rce1p protease inhibitors, primary screen, biochemical, fluorescence, cell-free homogeneous. CAAX prenyl protease 2 (Saccharomyces cerevisiae (strain ATCC 204508 / S288c)), Q03530. yeast membranes, quenched prenylated peptide cleavage fluorescence. calls only. 0.27% of 290,000 active. AID 2563, 2010;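 active means fall in fluorescence gain of 50% or more versus controls, with final raw signal at or below 3038400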;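 further: plate controls were neutral control wells for no effect and wells lacking membranes for full effect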
Target sequence (Q03530 whole entry, looked up): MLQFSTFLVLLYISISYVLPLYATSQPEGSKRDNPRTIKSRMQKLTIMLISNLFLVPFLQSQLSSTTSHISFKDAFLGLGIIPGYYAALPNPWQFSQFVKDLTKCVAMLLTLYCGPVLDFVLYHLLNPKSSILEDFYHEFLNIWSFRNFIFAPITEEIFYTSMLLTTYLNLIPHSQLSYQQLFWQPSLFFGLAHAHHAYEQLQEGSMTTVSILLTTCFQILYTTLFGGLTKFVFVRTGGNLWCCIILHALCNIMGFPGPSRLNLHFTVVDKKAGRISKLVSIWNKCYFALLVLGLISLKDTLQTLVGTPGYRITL
DYRK1A inh: rat Dyrk1A kinase inhibitors, primary screen, biochemical, single point, plate reader; inhibition, % at 12.5 µM; Dual specificity tyrosine-phosphorylation-regulated kinase 1A (Rattus norvegicus), Q63470; ADP-Glo luminescence, NFATc1 peptide; AID 504441, 2011; 0.43% of 310,000 active; in the data active means inhibition above about 50%;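 further: plate controls were vehicle with enzyme for no effect and no enzyme for full effect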
GSK3 alpha inh: blockers of GSK3A enzyme activity – biochemical, luminescence, cell-free homogeneous, HTS, primary screen. inhibition, % at 10 µM. GSK-3 alpha kinase, ADP-Glo luminescence, 60 min. AID 2650, 2010. 0.1% of 320,000 active. Glycogen synthase kinase-3 alpha (Homo sapiens), P49840;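 active means more than half of replicates show inhibition above 20%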;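 further: GST-tagged GSK-3 alpha with peptide substrate and 25 µM ATP; 0% = DMSO neutral wells and 100% = GW8510 positive control wells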
GSK3beta inhib: human GSK3beta kinase inhibitors, primary screen, biochemical, cell-free homogeneous, HTS; Glycogen synthase kinase-3 beta (Homo sapiens), P49841; GST-GSK3beta kinase, ADP-Glo luminescence, 60 min; stronger effect = lower value; activity score (negative = inhibition), % at 10 µM; 0.038% of 300,000 active; AID 2097, 2009;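 active means more than half of replicate wells score below -50%, meaning over 50% inhibition versus plate controls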;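 further: 0% = median DMSO wells and -100% = median GW8510 positive control wells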
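Test system: GST-fused GSK3beta enzyme, cell-free | Quantity: 1.6 ng GST-GSK3beta enzyme per well | Reagent: 25 µM ATP with peptide substrate | Schedule: 60 min enzyme reaction, room temperature | Signal: Luminescent ADP-Glo measurement of ADP formed | Read-out basis: Score relative to plate controls | Control set: DMSO and 20 µM GW8510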
STK33 kinase inh: inhibitors of purified STK33 kinase, primary screen, biochemical, ADP-Glo luminescence, homogeneous, cell-free; inhibition, % at 10 µM; MBP phosphorylation; AID 2661, 2010; Serine/threonine-protein kinase 33 (Homo sapiens), Q9BYT3; 0.073% of 320,000 active;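 active means inhibition at or above 25%, using the most active replicate where run in duplicate; inactive means inhibition below 25%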
AI-2 QS modul: Vibrio harveyi AI-2 quorum sensing modulators, primary screen, JMH597 strain, luminescence/OD600 ratio. Vibrio harveyi JMH597 AI-2 luminescence/OD600 ratio, 9 h; stronger effect = lower value; strain lacks LuxN and CqsS sensors; 0 = neutral-control median. activity change, % at 7.5 µM. AID 2094, 2009. 0.4% of 300,000 active; in the data active means activity change below about -75%, passing the limit was not always enough;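 further: luminescence divided by OD600 gain over 9 h not by final OD600 alone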
Starred values were filed as active, the others as inactive; i = inactive; ? = inconclusive; · = not tested or not shown; + = active, no number.

SMILES | Rce1 inh | DYRK1A inh | GSK3 alpha inh | GSK3beta inhib | STK33 kinase inh | AI-2 QS modul
N#CC1=C2SCN(c3ccc(F)cc3)CN2C(=O)CC1c1cccc(F)c1 (stereo not drawn) | i | 6 | 56* | -1 | 0 | 9
COc1cc2ccccc2cc1C(=O)N(CCN(C)C)c1nc2ccc(C)cc2s1 | + | 1 | -7 | 1 | 0 | 19
Cc1cccc(NC(=O)c2ccc([N+](=O)[O-])o2)n1 | i | 4 | 0 | 1 | 1 | -89*
O=C1/C(=C/c2ccc([N+](=O)[O-])cc2)Oc2cc(O)ccc21 | i | -2 | -1 | -2 | 0 | -83*
CC1CCC(NC(=O)c2cccc(S(=O)(=O)N3CCN(c4ccc(F)cc4)CC3)c2)CC1 (stereo not drawn) | i | 11 | 0 | 2 | 0 | 18
N#CC(C#N)=Cc1c[nH]c(=O)c(C#N)c1Nc1ccccc1 | i | · | 74* | -25 | -2 | 13
Cc1ccccc1Nc1cc2ccccc2c(=O)[nH]1 | i | 52* | -5 | -5 | 0 | 32
Fc1ccc(-c2cc3nc(-c4ccccc4)cc(N4CCN(CCN5CCOCC5)CC4)n3n2)cc1 | + | 18 | · | 2 | · | -13
CC1CCc2sc(NC(=O)c3ccc(N4C(=O)CCC4=O)cc3)c(C(N)=O)c2C1 (stereo not drawn) | i | 14 | 0 | -4 | 1 | 16
Cc1ccc(N2CC(C(=O)Nc3ncc([N+](=O)[O-])s3)CC2=O)cc1 (stereo not drawn) | i | -2 | 51* | -22 | 0 | 30
COC(=O)CSc1nc(N)c2c3c(sc2n1)CCCC3 | i | 1 | 1 | 4 | 1 | 17
O=c1[nH]c(Nc2ccccn2)cc2ccccc12 | + | 0 | -7 | 3 | 0 | 1
CC(C)CC(=O)NC(=S)Nc1ccc(S(=O)(=O)Nc2nccs2)cc1 | + | 0 | 0 | -8 | 0 | 8
Cc1ccc(OCCn2c3ccccc3n3nc(C)c(=O)nc23)cc1 | + | 3 | · | 2 | 0 | 2
Brc1ccc(CSc2nnc(-c3ccco3)o2)cc1 | i | 0 | 1 | -6 | 0 | -60
COc1ccccc1/C=C/C(=O)Nc1cccc(C(C)=O)c1 | i | 5 | · | 3 | 4 | 10
CN(Cc1ccc(C(C)(C)C)cc1)C(=O)c1ccc2c(c1)OCO2 | · | 2 | · | · | · | ·
N#Cc1ccc(CSc2nnc(-c3c[nH]c4ccccc34)n2-c2ccccc2)cc1 | + | · | -2 | -4 | 0 | 25
O=C1c2ccccc2C(=O)N1C/C=C/c1ccccc1 | i | -6 | 0 | -2 | -1 | 7
COc1ccc(S(=O)(=O)Nc2ccc3c(c2)OCCO3)cc1Cl | i | -1 | -2 | 0 | 0 | 24
CCCCN(Cc1ccco1)S(=O)(=O)c1csc(C(N)=O)c1 | i | 0 | 1 | -2 | 1 | 14
COCCNc1nc(N)c([N+](=O)[O-])c(NCC2CCCO2)n1 (stereo not drawn) | i | 34 | 68* | -53* | 0 | -8
CCOC(=O)c1sc(Nc2ccc(F)cc2)nc1C | i | -5 | -2 | -5 | · | 13
O=C(COc1ccccc1)Nc1nnc(-c2ccc(F)cc2)o1 | i | 6 | 7 | -8 | 1 | ?
CCCc1cc(=O)oc2c(C)c(OCC(=O)Nc3cccnc3)ccc12 | i | 0 | 0 | 5 | 1 | 12
SMILES | Rce1 inh | DYRK1A inh | GSK3 alpha inh | GSK3beta inhib | STK33 kinase inh | AI-2 QS modul
CCN1CCN(CC(O)COc2ccc3c(C)cc(=O)oc3c2)CC1 (stereo not drawn) | + | · | 0 | 1 | 0 | 9
Cc1ccc(Sc2ccc(/C=N/O)cc2[N+](=O)[O-])cc1 | i | 4 | 0 | -1 | -2 | -76*
O=c1ccc2[n+]([O-])c3ccc(O)cc3oc-2c1 | i | · | · | -16 | · | -418*
O=C(Nc1nnc(-c2cccs2)o1)c1cccc(F)c1 | i | 5 | -1 | -3 | -2 | -85*
COC(=O)c1ccc(COc2ncnc3c(Cl)cc(Cl)cc23)o1 | i | 11 | 0 | 4 | -1 | -79*
O=C1C(c2ccncc2)=C(O)c2ccccc21 | i | -2 | 4 | -2 | 27* | 7
O=C(Nc1ccccc1)n1ccc(-c2ccc(-n3ccnc3)cc2)n1 | + | · | 4 | -4 | 1 | 15
O=C(Nc1nc2c(Cl)ccc(Cl)c2s1)C1CC1 | i | 9 | 1 | 5 | 0 | -4
O=C(COc1ccc2c(-c3ccccc3)cc(=O)oc2c1)Nc1cccnc1 | i | · | -4 | 2 | 0 | 24
Cc1[nH]nc2c1C(c1ccsc1)C1=C(CC(C)(C)CC1=O)N2 (stereo not drawn) | i | 8 | 84* | -77* | 4 | 11
CCCN(CC1CC1)C(=S)NC(=O)c1cc(Br)ccc1Cl | · | 3 | · | · | · | ·
c1ccc(N2CCN(Cc3cnc(N4CCOCC4)s3)CC2)cc1 | i | · | -3 | 2 | 0 | 13
O=C(CCS(=O)(=O)c1ccccc1)Nc1ccc(S(=O)(=O)Nc2nccs2)cc1 | · | 6 | -3 | · | -1 | ·
CCCCC(=O)Nc1ncc(Br)s1 | i | 3 | 25 | -19 | -1 | 30
O=C(COC(=O)c1n[nH]c2ccccc12)Nc1ccccc1 | i | 8 | -1 | 2 | -4 | -66
CCN(CC)CCCn1c2c(c(SCC(=O)N3CCc4ccccc43)nc1=O)CCC2 | i | 20 | -2 | 2 | -4 | 14
O=C(/C=C/c1ccc(F)cc1)NC(=S)NNC(=O)c1cnccn1 | i | -4 | 0 | -2 | 2 | -57
CCCC(=O)Nc1ccc2c(c1)nc(CCN1CCCCC1)n2C | i | -4 | -2 | -3 | -1 | 29
COc1ccc(CNC(=O)c2c(N)n(CCCN3CCOCC3)c3nc4ccccc4nc23)cc1 | + | 3 | 13 | 2 | -1 | 10
CCOC(=O)C1=C(COC(=O)c2ccc(OC)c(S(=O)(=O)N3CCOCC3)c2)NC(=O)NC1C (stereo not drawn) | · | -2 | · | · | · | ·
